# Screening results: PubChem BioAssay, The Scripps Research Institute Molecular Screening Center
# Most compounds without a hit are left out; they make up all but 2.6% or so of the library.
# HTRA1 inhibitor: HTRA1 (human) protease inhibition. Q92743. recombinant HTRA1, FP-rhodamine activity-based probe, fluorescence polarization. inhibition, % at 5.96 µM. hit rate 0.5% among 340,000; in the data active = inhibition above about 36%
# Target sequence (Q92743 whole entry, looked up): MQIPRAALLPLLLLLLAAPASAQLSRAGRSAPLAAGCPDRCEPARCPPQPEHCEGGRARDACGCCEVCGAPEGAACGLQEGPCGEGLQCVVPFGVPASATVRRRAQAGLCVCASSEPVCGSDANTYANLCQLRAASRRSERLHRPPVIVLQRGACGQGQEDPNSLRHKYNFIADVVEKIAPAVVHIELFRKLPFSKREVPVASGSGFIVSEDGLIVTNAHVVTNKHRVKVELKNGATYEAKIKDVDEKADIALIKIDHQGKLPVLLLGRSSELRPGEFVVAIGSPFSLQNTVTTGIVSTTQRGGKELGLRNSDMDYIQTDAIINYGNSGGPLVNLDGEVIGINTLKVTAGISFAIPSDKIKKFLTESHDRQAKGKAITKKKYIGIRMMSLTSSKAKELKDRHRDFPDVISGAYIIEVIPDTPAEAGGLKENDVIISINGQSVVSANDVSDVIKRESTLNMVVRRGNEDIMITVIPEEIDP
# TCR-CD3 inh: inhibitors of human TCR-CD3 interaction; inhibition, % at 9.4 µM; hit rate 0.37% among 360,000; TAMRA-labeled TCR probe fluorescence, biochemical; in the data active = inhibition above about 19%;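 note: recombinant mutant TCR 2C K166C tagged with TAMRA read by polarization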
# PRMT1 inh: PRMT1 (human) inhibition, primary screen; recombinant PRMT1, activity-based probe fluorescence polarization; AID 652257; inhibition, % at 2.79 µM; Q99873; hit rate 1.3% among 370,000;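 active = inhibition above about 21% made by adding two undisclosed values, limit read from the data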
# SIAE primary: human SIAE inhibition, primary screen; Q9HAT2; SIAE FP-Rh probe binding, fluorescence polarization; inhibition, % at 9.66 µM; hit rate 0.69% among 370,000;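 active = inhibition above a cutoff: mean of compounds within the control limits plus 3 SD of those, cut at about 17% in these data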
# mABHD4 FP: inhibits mouse alpha/beta hydrolase domain 4. inhibition, % at 8.92 µM. hit rate 0.54% among 370,000. Q8VD66. purified mABHD4, FP-Rh probe fluorescence polarization;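 active = inhibition exceeding the mean over every tested compound plus 3 SD, cut at about 30% in these data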
#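 Doses – 8.92 µM, single dose · Material – wild-type mouse ABHD4 protein · Replication – single well per compound (singlicate) · Measure – percent inhibition of probe binding, normalized to plate controls · Schedule – 45 min compound pre-incubation plus 60 min probe step, 25 °C · Detection – fluorescence polarization with parallel and perpendicular emission, 525/598 nm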
# PRMT1 inh conf: PRMT1 (human) inhibition, FP confirmation; shares compounds with PRMT1 inh; recombinant His-PRMT1, activity-based probe fluorescence polarization; inhibition, % at 2.79 µM; hit rate 42% among 3,300; AID 687036;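 active = mean inhibition across replicates above the hit cutoff derived for the earlier primary screen, cut at about 22% in these data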
# A number is an active result; 0 = inactive; - = not tested or not shown.
SMILES,HTRA1 inhibitor,TCR-CD3 inh,PRMT1 inh,SIAE primary,mABHD4 FP,PRMT1 inh conf
CCOC(=O)C1CCCN(C2CC(=O)N(c3ccc(C)c(C)c3)C2=O)C1 (stereo not given),0,0,46,0,0,0
O=C(CSc1nc2ccccc2nc1N1CCCCC1)NCc1ccc(Cl)cc1Cl,-,-,0,0,0,-
CC(C)(C)NC(=O)C(c1ccc(C#N)cc1)n1c(=O)c(-c2ccco2)nc2ccccc21 (stereo not given),-,0,31,0,0,36
CCn1c(SCC(=O)c2ccccc2)nc2sc3c(c2c1=O)CCN(C)C3,0,0,55.0,0,0,0
O=C(C1CCN(C2CC(=O)N(Cc3ccccc3)C2=O)CC1)N1CCCCCC1 (stereo not given),0,0,57,0,0,0
Nc1nc(N)c2cc(Sc3ccc(Cl)cc3)ccc2n1,0,0,0,0,0,-
N#Cc1cc(N2CCCCC2)c([N+](=O)[O-])cc1C#N,0,0,0,0,0,-
N#CCN1CCC(c2cc(-c3ccco3)n[nH]2)CC1,-,0,57,0,0,0
CC1=C(C(=O)Nc2ccccc2)C2(CCCCC2)C(C#N)=C(S)N1,0,0,26,0,0,25
CCOC(=O)c1c(N2C(=O)C3C4C=CC(O4)C3C2=O)sc2c1CCCC2 (stereo not given),0,0,82,0,0,56
COc1ccc(C2SCCN2C(=S)Nc2cccc(Cl)c2)cc1 (stereo not given),0,0,80,0,0,0
COC(=O)C(N)Cc1ccc(O)cc1 (stereo not given),0,0,0,0,0,-
Cc1cccc(C)c1NC(=O)/C(=C/c1ccco1)c1ccccc1,0,0,26.0,0,0,0
Cc1ccc(N2C(=O)CC(Sc3ccccc3C(=O)O)C2=O)cc1 (stereo not given),0,0,86,0,0,24
CCCCCN1CCCCC(NC(=O)c2cccc(F)c2)C1=O (stereo not given),-,-,0,0,0,-
CCCCCCC12C(=Cc3cc4c(cc31)OCCO4)c1cc(OC)c(OC)cc1C(CC(=O)NCc1ccccc1)N2C(=O)OC (stereo not given),-,0,0,0,0,-
O=C(C1CCN(C2CC(=O)N(c3cccc(Cl)c3)C2=O)CC1)N1CCCC1 (stereo not given),0,0,30,0,0,0
O=c1c2cc3cccnc3nc2ncn1CCc1c[nH]c2ccccc12,-,-,0,0,0,-
CCc1ccccc1N=C1S/C(=C/c2ccccc2OCC(=O)N2CCOCC2)C(=O)N1C,0,0,0,0,0,-
Cc1cc(C)c(N2C(=O)CC(Sc3ccccc3N)C2=O)c(C)c1 (stereo not given),0,0,34,0,0,0
Cc1ccc(Nc2nc(-c3ccc(S(=O)(=O)N4CCOCC4)cc3)cs2)cc1,0,0,26,0,0,0
Cc1ccc(NC(=O)OC2CC3CC2[C@H]2CCCCN2C3)cc1C (stereo not given in full),-,-,0,0,0,-
CCCN(CCC)S(=O)(=O)c1ccc(C(=O)NCc2n[nH]c(=S)n2-c2ccc(Cl)c(Cl)c2)cc1,0,0,29,0,0,0
N#Cc1cc2c(nc1SCc1ccncc1)CCC2,0,0,38,0,0,0
CC[N+]1(C)CCC(O)(/C=C/c2ccccc2)C(C(=O)/C=C/c2ccccc2)C1 (stereo not given),0,0,68,0,0,49
SMILES,HTRA1 inhibitor,TCR-CD3 inh,PRMT1 inh,SIAE primary,mABHD4 FP,PRMT1 inh conf
O=C1Nc2ccccc2/C1=C/c1ccccc1F,0,0,0,0,0,-
CC(=O)c1sc2nsc(SCCN3CCOCC3)c2c1N,-,0,67,0,0,0
CCOc1ccc(-n2c(SCC(=O)Nc3cccc4ccccc34)nnc2-c2ccncc2)cc1,-,-,0,0,0,-
C=CCn1c(=O)[nH]c2nc3cc(N=CN(C)C)c(C)cc3nc2c1=O,0,0,31,0,0,75
COCCN(C(=S)Nc1c(C)cc(C)cc1C)C(C)c1cccnc1 (stereo not given),0,0,74.2,0,0,63.2
CO/N=C(\C(=O)N[C@@H]1C(=O)N2C(C(=O)O)=C(COC(N)=O)CS[C@H]12)c1ccco1,0,0,0,0,0,-
C=CCN1[C@H](Cc2ccccc2)COc2cccc(N3CCSCC3)c2S1(=O)=O,-,-,0,0,0,-
COC(=O)c1ccc(N2CN=C(c3ccc(C)cc3)NC2=S)cc1,0,0,35,0,0,0
COC(=O)c1cc(N2CCN(C)CC2)nc2ccccc12,0,0,83,0,0,0
O=C(O)/C=C\C(=O)Nc1ccccc1C(=O)N1CCC(O)(c2ccc(Cl)cc2)CC1,0,0,29,0,0,0
O=S1(=O)c2ccc(N3CCCC3)cc2Oc2ccccc2CN1Cc1cn(Cc2cccc(C(F)(F)F)c2)nn1,-,-,0,0,0,-
COC(=O)[C@H]1C[C@]2(C(C=C(C)C)S(=O)(=O)c3ccccc3)c3ccccc3N[C@H]2N1 (stereo not given in full),-,-,0,0,0,-
Cc1ccc(C(=O)Nc2ccc(C(=O)N/N=C/c3c[nH]c4ccccc34)cc2)cc1,0,0,0,0,0,-
O=c1c2ccccc2sn1-c1nccs1,-,0,97,0,0,88
O=C1CCCCCCC1Sc1ccccc1[N+](=O)[O-] (stereo not given),0,0,29.6,0,0,0
CCc1ccccc1NC(=O)C1C2C=CC(O2)C1C(=O)O (stereo not given),0,0,0,0,0,-
Cn1c(COc2ccccc2)nnc1SCCSc1nnc(COc2ccccc2)n1C,0,0,0,0,0,-
COC(=O)c1ccc(Cn2ccc3ccc(-c4ccc5ccn(C(=O)c6ccc(C)cc6)c5c4)cc32)cc1,-,-,0,0,0,-
C1CSC2(N1)C1CC3CC(C1)CC2C3 (stereo not given),0,0,50.5,0,0,34.6
Cc1cc(NC(=O)Nc2cccc(F)c2)n(-c2ccccc2)n1,-,-,0,0,0,-
CCN(CC)CCSC(=O)C(c1ccccc1)c1ccccc1,-,0,76,0,0,40
Cc1ccc(NC2CC(=O)N(CCc3ccccc3)C2=O)cc1 (stereo not given),0,0,0,0,0,-
COc1ccc(N2C(=O)CC(NCc3cccc(F)c3)C2=O)cc1 (stereo not given),0,0,54.8,0,0,0
c1coc(-c2nnc3sc(Cc4cccs4)nn23)c1,0,0,64,0,0,0
CCCCNC(=O)C1(C(=O)c2ccc(OC)cc2)CC(c2ccccc2C(F)(F)F)=NO1 (stereo not given),-,-,0,0,0,-
